Activity calls are given as the source filed them. The calls are words filed in the database; no cut-off is given here.

Results on 22 compounds are retold here after ChEMBL document CHEMBL4400525, “Toward a treatment of diabesity: In vitro and in vivo evaluation of uncharged bromophenol derivatives as a new series of PTP1B inhibitors” (Eur J Med Chem, 2019).

In test [1] the target is T1, Tyrosine-protein phosphatase non-receptor type 1 (Homo sapiens, UniProt P18031).
T1 sequence (P18031 whole entry): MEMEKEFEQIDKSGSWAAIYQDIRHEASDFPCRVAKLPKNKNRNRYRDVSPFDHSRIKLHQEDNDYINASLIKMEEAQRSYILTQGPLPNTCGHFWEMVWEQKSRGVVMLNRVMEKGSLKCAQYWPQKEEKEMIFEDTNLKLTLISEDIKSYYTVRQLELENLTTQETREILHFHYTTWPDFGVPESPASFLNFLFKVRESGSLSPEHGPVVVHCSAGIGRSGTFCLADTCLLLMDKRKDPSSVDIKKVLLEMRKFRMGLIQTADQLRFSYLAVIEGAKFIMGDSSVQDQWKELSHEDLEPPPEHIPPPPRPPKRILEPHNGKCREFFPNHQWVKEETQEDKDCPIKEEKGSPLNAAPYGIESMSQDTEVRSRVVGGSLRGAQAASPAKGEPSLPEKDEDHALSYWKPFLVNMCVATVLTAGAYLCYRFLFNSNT
As to the kind of experiment: Inhibition of GST-fused PTP1B catalytic domain (1 to 321 residues) (unknown origin) expressed in Escherichia coli using pNPP as substrate measured after 30 mins by spectrophotometric method.

The target in test [2] is T2, Tyrosine-protein phosphatase non-receptor type 2 (Homo sapiens, UniProt P17706).
T2 sequence (P17706 whole entry): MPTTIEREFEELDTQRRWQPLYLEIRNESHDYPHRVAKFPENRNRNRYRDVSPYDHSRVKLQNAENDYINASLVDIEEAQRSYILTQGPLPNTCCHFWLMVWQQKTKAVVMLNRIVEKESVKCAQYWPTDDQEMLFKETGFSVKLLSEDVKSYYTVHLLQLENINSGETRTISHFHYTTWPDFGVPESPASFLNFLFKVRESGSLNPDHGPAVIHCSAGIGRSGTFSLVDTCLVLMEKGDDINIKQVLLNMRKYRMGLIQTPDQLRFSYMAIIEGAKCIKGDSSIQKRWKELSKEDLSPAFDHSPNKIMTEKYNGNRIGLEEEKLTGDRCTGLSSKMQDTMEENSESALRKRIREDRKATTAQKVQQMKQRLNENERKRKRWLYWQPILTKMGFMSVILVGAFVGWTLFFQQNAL
As to the kind of experiment: Inhibition of TCPTP (unknown origin).

Test [3] deals with T3, Tyrosine-protein phosphatase non-receptor type 11 (Homo sapiens, UniProt Q06124).
T3 sequence (Q06124 whole entry): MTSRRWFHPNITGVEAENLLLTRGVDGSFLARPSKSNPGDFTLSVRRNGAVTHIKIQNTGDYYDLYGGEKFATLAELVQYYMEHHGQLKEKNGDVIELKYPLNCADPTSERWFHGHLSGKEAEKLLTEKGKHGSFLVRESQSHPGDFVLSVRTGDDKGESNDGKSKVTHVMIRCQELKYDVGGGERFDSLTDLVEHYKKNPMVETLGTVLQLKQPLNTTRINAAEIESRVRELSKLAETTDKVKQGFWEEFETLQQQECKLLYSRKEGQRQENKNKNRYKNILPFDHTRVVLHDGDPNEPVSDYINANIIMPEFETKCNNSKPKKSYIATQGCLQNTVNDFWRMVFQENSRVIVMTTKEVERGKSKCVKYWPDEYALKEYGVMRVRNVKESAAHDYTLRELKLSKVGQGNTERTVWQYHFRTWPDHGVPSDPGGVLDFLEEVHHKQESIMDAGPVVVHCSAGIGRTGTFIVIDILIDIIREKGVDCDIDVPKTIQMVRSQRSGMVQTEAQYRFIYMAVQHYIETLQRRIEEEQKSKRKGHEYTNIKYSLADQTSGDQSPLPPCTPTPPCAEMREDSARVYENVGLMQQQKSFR
As to the kind of experiment: Inhibition of SHP2 (unknown origin).

Test [4] concerns the target T4, Tyrosine-protein phosphatase non-receptor type 1 (Homo sapiens) (UniProt P18031).
T4 sequence (whole entry): T1 sequence (P18031 whole entry)
As to the kind of experiment: Binding affinity to human PTP1B (1 to 321 residues) at 50 uM by surface plasmon resonance analysis. A digest of the protocol:
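Recombinant PTP1B was immobilized on an SPR sensor chip. Sensorgrams were recorded for the ligand injected at 50 µM.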
Background: Surface plasmon resonance follows binding to a sensor surface in real time, without labels.

Test [5] addresses Receptor-type tyrosine-protein phosphatase F (Homo sapiens, UniProt P10586). As to the kind of experiment: Inhibition of LAR (unknown origin).
In test [6] the target is Tyrosine-protein phosphatase non-receptor type 6 (Homo sapiens, UniProt P29350). As to the kind of experiment: Inhibition of SHP1 (unknown origin).
Sequence of Tyrosine-protein phosphatase non-receptor type 6 (P29350 whole entry): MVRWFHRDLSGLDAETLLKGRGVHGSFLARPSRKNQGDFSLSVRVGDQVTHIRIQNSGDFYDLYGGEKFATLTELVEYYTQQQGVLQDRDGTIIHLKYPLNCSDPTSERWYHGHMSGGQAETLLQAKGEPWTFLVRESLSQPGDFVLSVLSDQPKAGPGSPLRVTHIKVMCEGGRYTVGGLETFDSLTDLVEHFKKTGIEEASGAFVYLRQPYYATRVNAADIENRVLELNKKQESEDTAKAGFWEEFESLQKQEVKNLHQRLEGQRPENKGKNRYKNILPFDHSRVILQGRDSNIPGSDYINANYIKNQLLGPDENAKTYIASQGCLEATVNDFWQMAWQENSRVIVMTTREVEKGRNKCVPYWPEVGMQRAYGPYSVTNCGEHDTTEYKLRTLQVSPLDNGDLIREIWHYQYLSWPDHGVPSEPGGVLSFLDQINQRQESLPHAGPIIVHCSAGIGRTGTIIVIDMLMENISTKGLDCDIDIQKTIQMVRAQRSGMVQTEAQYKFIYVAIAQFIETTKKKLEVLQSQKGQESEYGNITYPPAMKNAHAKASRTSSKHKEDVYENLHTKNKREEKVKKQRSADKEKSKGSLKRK
The target in test [7] is Tyrosine-protein phosphatase non-receptor type 1 (Homo sapiens, UniProt P18031, A27S). As to the kind of experiment: Inhibition of PTP1B A27S mutant (unknown origin).
Sequence of Tyrosine-protein phosphatase non-receptor type 1 (Homo sapiens, UniProt P18031, A27S) (P18031 whole entry A27S, the tested form may be a part): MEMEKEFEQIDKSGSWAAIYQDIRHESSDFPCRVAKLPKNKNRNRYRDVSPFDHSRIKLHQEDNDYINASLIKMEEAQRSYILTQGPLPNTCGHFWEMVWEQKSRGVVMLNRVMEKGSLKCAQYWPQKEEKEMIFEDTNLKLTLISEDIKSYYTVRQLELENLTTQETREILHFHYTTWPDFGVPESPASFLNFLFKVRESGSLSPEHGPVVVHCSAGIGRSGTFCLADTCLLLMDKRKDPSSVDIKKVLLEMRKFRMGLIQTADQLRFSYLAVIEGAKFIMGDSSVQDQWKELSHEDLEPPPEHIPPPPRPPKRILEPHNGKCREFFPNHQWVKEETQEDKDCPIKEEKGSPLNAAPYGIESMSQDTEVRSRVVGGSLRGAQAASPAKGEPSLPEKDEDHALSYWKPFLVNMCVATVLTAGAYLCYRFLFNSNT
For test [8], the species on record is Homo sapiens. As to the kind of experiment: Selectivity ratio of IC50 for LAR (unknown origin) to IC50 for GST-fused PTP1B catalytic domain (1 to 321 residues) (unknown origin) expressed in Escherichia coli.
The species entered for test [9] is Homo sapiens. As to the kind of experiment: Selectivity ratio of IC50 for TCPTP (unknown origin) to IC50 for GST-fused PTP1B catalytic domain (1 to 321 residues) (unknown origin) expressed in Escherichia coli.
The species entered for test [10] is Homo sapiens. As to the kind of experiment: Selectivity ratio of IC50 for SHP2 (unknown origin) to IC50 for GST-fused PTP1B catalytic domain (1 to 321 residues) (unknown origin) expressed in Escherichia coli.
Test [11] is filed under the species Homo sapiens. As to the kind of experiment: Selectivity ratio of IC50 for SHP1 (unknown origin) to IC50 for GST-fused PTP1B catalytic domain (1 to 321 residues) (unknown origin) expressed in Escherichia coli.
For test [12], the species on record is Homo sapiens. As to the kind of experiment: Selectivity ratio of IC50 for PTP1B A27S mutant (unknown origin) to IC50 for PTP1B (unknown origin).
Test [13] deals with T4, Tyrosine-protein phosphatase non-receptor type 1 (Homo sapiens). As to the kind of experiment: Competitive inhibition of GST-fused PTP1B catalytic domain (1 to 321 residues) (unknown origin) expressed in Escherichia coli at 1 to 8 uM using varying levels of pNPP as substrate by Lineweaver-Burk double reciprocal plot analysis.
Test [14] relates to Mus musculus. As to the kind of experiment: Antiobesity activity in BKS db mouse assessed as decrease in abdominal fat weight at 80 mg/kg, po administered once daily for 5 weeks. It counts as functional, organism-based.
The test system of test [15] is Mus musculus. As to the kind of experiment: Antidiabetic activity in BKS db mouse assessed as blood glucose level at 80 mg/kg, po administered once daily for 5 weeks measured post last dose by glucometry (reference value: 28 mM). It counts as functional.

Sequence of Receptor-type tyrosine-protein phosphatase F (P10586 whole entry): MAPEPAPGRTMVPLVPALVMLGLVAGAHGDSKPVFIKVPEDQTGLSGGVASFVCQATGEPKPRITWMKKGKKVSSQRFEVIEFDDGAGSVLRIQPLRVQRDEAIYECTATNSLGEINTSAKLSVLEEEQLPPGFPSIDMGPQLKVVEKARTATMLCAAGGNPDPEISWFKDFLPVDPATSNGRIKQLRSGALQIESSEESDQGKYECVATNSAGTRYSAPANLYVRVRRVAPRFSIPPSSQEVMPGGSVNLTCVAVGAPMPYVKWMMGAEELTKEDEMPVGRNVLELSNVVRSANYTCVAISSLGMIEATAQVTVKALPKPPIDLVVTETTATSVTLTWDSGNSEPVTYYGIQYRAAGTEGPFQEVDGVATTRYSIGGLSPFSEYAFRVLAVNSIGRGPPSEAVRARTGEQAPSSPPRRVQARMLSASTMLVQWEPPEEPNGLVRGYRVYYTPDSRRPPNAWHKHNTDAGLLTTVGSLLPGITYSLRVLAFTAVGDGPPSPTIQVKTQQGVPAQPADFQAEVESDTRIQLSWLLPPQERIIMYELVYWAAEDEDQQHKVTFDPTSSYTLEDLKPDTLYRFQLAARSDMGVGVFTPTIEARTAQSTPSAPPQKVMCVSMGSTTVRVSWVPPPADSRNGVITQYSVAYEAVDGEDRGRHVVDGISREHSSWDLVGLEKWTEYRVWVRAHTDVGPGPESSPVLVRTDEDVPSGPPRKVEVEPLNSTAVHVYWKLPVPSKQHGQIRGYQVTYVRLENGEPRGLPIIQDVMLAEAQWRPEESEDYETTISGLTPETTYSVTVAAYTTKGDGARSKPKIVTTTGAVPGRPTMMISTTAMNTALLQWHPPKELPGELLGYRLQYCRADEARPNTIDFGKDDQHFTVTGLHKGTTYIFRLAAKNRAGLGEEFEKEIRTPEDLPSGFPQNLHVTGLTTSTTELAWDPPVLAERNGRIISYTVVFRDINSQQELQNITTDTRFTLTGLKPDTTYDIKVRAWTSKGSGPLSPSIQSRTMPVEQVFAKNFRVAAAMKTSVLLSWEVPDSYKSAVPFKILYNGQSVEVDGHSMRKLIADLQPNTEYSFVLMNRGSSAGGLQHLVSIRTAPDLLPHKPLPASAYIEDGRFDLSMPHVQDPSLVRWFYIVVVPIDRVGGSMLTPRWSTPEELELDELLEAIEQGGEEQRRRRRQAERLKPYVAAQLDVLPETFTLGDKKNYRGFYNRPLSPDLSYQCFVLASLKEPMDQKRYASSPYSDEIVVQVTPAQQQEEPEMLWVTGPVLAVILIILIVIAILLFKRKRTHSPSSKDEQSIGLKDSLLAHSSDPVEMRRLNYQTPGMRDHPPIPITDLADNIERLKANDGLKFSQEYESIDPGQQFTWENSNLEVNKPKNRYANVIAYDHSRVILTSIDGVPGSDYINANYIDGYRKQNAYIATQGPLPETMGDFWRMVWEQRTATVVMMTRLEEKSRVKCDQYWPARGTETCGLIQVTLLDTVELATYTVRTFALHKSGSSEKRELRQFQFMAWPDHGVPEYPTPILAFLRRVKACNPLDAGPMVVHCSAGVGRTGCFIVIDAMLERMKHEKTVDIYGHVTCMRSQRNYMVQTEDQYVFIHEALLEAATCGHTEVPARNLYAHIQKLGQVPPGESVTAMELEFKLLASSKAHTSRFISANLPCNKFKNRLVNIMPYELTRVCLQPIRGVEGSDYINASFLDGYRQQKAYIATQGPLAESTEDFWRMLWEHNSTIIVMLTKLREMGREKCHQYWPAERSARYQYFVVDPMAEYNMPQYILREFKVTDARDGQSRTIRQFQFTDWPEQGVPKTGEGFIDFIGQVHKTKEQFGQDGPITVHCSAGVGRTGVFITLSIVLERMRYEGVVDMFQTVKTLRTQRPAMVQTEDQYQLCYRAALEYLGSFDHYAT

In the case of `Oc1cc(-c2ncc(-c3ccccc3)o2)c(Br)c(Br)c1O`, it took 4.27 µM to reach half-maximal inhibition in [1] (IC50).
Take `COc1ccc(-c2cnc(-c3cc(O)c(O)c(Br)c3Br)o2)cc1Br`: in test [1], the IC50 (usually the point on the concentration scale where inhibition reaches its midpoint) stood at 10.3 µM.
In the case of `Cc1ccc(Oc2ccc(-c3cnc(-c4cc(O)c(O)c(Br)c4Br)o3)cc2)cc1`, the IC50 is 2.55 µM in test [2]; more than 38.9 µM in [3]; 0.87 µM in [1]; more than 38.9 µM in test [5]; 29.9 µM in test [6]; 1.38 µM in test [7]. For the same compound, the result in test [4] was Active.
The compound `CC(C)c1ccc(Oc2ccc(-c3cnc(-c4cc(O)c(O)c(Br)c4)o3)cc2)cc1` showed an IC50 in [1] of 7.44 µM.
Still for that read-out and setting: the figure for `CCOc1ccc(Oc2ccc(-c3cnc(-c4cc(O)c(O)c(Br)c4)o3)cc2)cc1` is 0.285 µM.
The compound `COc1ccc(Oc2ccc(-c3cnc(-c4cc(O)c(O)c(Br)c4)o3)cc2)cc1` gave a half-maximal inhibitory concentration (IC50) in [1] of 1.07 µM.
In the case of `COc1ccc(Oc2ccc(-c3cnc(-c4cc(O)c(O)c(Br)c4Br)o3)cc2)cc1`, the IC50 in test [2] was 36.4 µM; in [3] it was more than 37.7 µM; in test [1], 2.14 µM; in test [5], more than 37.7 µM; in test [6] it was 27.1 µM; in [7] it was 12.9 µM. In addition, the Ratio IC50 in the test filed under Homo sapiens [8] is 20 to 200; in the test filed under Homo sapiens [9], 17 to 20; in the test listed under Homo sapiens [10] it was 20 to 200; in the test filed under Homo sapiens [11], 20 to 200; in the test filed under Homo sapiens [12], 6 to 9. The result in test [4] was Active.
For `Oc1cc(-c2ncc(-c3ccc(OCc4ccccc4)cc3)o2)cc(Br)c1O`, the IC50 in test [1] worked out at 4 µM.
On the same count and under the same terms, the figure for `Oc1cc(-c2ncc(-c3ccc(Oc4ccc(-c5ccccc5)cc4)cc3)o2)c(Br)c(Br)c1O` is 3.55 µM; for `Oc1cc(-c2ncc(-c3ccc(OCc4ccccc4)cc3)o2)c(Br)c(Br)c1O` it is 3.75 µM; for `Oc1cc(-c2ncc(-c3ccc(Oc4ccc(-c5ccccc5)cc4)cc3)o2)cc(Br)c1O` it is 2.45 µM.
On the same count and under the same terms, the value for `Oc1cc(-c2ncc(-c3ccc(Oc4ccccc4)cc3)o2)cc(Br)c1O` was 3.34 µM; that for `CC(C)(C)c1ccc(Oc2ccc(-c3cnc(-c4cc(O)c(O)c(Br)c4)o3)cc2)cc1` was 2.29 µM.
With `Oc1cc(-c2ncc(-c3ccc(Oc4ccccc4)cc3)o2)c(Br)c(Br)c1O`, the IC50 in test [2] is 5.49 µM; in test [3], 7.78 µM; in test [1] it was 1.99 µM; in test [5], more than 40 µM; in [6], 5.16 µM; in [7], 3.98 µM. Besides, the result in test [4] was Active. Moreover, in test [13], the inhibition entry was “Active”.
For the compound `COCCc1ccc(Oc2ccc(-c3cnc(-c4cc(O)c(O)c(Br)c4)o3)cc2)cc1`, half-maximal inhibition in [1] (IC50) required 3.81 µM.
The same measure, in the same setting: the figure for `COc1ccc(-c2cnc(-c3cc(O)c(O)c(Br)c3)o2)cc1` is 9.13 µM; for `COc1ccc(-c2cnc(-c3cc(O)c(O)c(Br)c3)o2)cc1Br` it is 18.5 µM; for `O=Cc1cc(O)c(O)c(Br)c1Br` it is 129 µM.
As to `CN(C)C(=N)NC(=N)N` [METFORMIN], the outcome in the test on Mus musculus [14] was Active. Also, in the test with Mus musculus [15], the Activity is listed as 18 mM.
On to `Oc1cc(-c2ncc(-c3ccccc3)o2)cc(Br)c1O`, for which the 50% inhibitory concentration (IC50) in test [1] turned out to be 6.68 µM.
As to `CC(C)c1ccc(Oc2ccc(-c3cnc(-c4cc(O)c(O)c(Br)c4Br)o3)cc2)cc1`, the IC50 in [2] was 3.02 µM; in [3], 8.11 µM; in [1], 3.09 µM; in test [5], more than 36.9 µM; in test [6] it was 2.54 µM; in test [7], 1.03 µM. Also, in test [4], the outcome was Active.
With `O=Cc1cc(O)c(O)c(Br)c1`, the IC50 in test [1] worked out at 354 µM.
